# CASP6 VEID inh: human caspase-6 inhibitors, primary screen, biochemical, VEID-R110 fluorescence, single point, set 2; purified caspase-6, Z-VEID-R110 cleavage fluorescence; 350,000 compounds, 0.53% hits; P55212; inhibition, % at 12.5 µM;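 active = mean inhibition across replicates at least about 35%, with every replicate also reaching that limit, limit read from the data; inconclusive = only one of the two criteria met; inactive = neither criterion met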;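 also: 0% = median of neutral control wells and 100% = no fluorescence left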
# Target sequence (P55212 24-179 limits assumed): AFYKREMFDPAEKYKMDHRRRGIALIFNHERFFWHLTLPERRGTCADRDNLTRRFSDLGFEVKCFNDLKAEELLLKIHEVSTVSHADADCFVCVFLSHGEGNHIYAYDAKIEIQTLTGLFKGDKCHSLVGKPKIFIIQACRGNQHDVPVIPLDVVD
# Target sequence (P55212 194-293 limits assumed): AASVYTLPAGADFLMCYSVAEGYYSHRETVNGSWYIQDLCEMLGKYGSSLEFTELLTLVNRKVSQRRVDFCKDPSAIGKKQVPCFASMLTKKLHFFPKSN
# Myeloid diff 2: induction of myeloid progenitor differentiation, primary screen, cell-based, flow cytometry, MLPCN library; 360,000 compounds, 1% hits; ER-HoxA9 myeloid progenitors, lysozyme-GFP differentiation; AID 624256, 2012; calls only at 10 µM;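 active = normalized GFP-positive differentiation at or above the plate's own cutoff, the solvent-only control mean plus 3 SD; inconclusive = no clear call, values can overlap the other calls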;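 also: cells exposed to compound for four days before flow analysis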
# Vif imaging: HIV Vif self-association inhibitors, primary screen, imaging, HEK293T, single point; HEK293T cells, Vif self-association by quenched fluorescence, 24 h; AID 602346, 2012; 340,000 compounds, 0.35% hits; inhibition, % at 7.49 µM; in the data active = inhibition above about 50%, passing the limit was not always enough; inconclusive = no clear call, values can overlap the other calls; inactive = below about 31%
# T cell HTS: modulators of CD8 T cell-vesicle binding, primary screen, mouse 2C CD8+ T cells, flow cytometry; 2C CD8+ T cell-vesicle binding; active compounds read low; response (vesicle binding), % at 7 µM; 330,000 compounds, 0.068% hits;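 active = response, share of CD8 T cells binding vesicles, and their 90th percentile fluorescence all below set limits, cut at about 80% in these data, passing the limit was not always enough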;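 also: values below 100% mean blocked vesicle binding to the CD8+ T cells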
#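 Material: murine 2C transgenic CD8+ T lymphocytes / Also added: QL9-peptide-loaded Drosophila micro-vesicles bearing Ld, ICAM-1 and B7-1 / Schedule: binding step 1.5 h, 37 °C, antibody labelling 20 min, ice / Signal: flow cytometry, PE anti-B7-1 (FL2) versus Alexa647 anti-CD8 (FL8), PFA-fixed / Evaluation: percent CD8+ FL2 mean versus row control / Benchmarks: naked versus QL9-loaded vesicles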
# * = called active by the depositor; i = inactive; ? = inconclusive; nt = not tested or not shown; + = active, no number. Only some compounds are listed: those with a hit (about 1.4% of all), similar ones and a draw of the others.
SMILES,CASP6 VEID inh,Myeloid diff 2,Vif imaging,T cell HTS
O=C(O)c1cc(-c2ccc(/C=C3\NC(=O)N(c4ccc(Cl)cc4)C3=O)o2)ccc1Cl,40*,i,3,292
COC(=O)c1c(NC(=O)c2ccccc2N(C)S(=O)(=O)c2ccccc2)sc2c1CCCC2,nt,+,-1,nt
CO[C@H]1CC[C@@H]2CCN(C)C(=O)CC3(CCCCC3)CN(C)C(=O)c3cccc(C#N)c3OC[C@H]1O2,-1,nt,nt,nt
CN1/C(=C\C=C2/SC(=S)NC2=O)C(C)(C)c2ccccc21,-15,+,i,i
COc1ccc(CN(C)C[C@H]2OCCCC[C@@H](C)Oc3ccc(N(C)C)cc3C(=O)N([C@@H](C)CO)C[C@@H]2C)cc1,-5,nt,nt,nt
Cc1ccc(Nc2nc(=O)[nH]nc2C)cc1,nt,i,nt,339
CC1(S(=O)(=O)O)CC(=O)c2ccccc2C1=O (configuration not stated),nt,i,174*,354
CCn1c(-c2ccc(C(C)(C)C)cc2)n[nH]c1=S,nt,i,-16,476
COc1ccc(O)c(/C=N/NC(=S)Nc2cccc(S(=O)(=O)N(C)C)c2)c1,nt,i,-11,462
CN1C(=O)CC(Sc2ccccc2C(=O)O)C1=O (configuration not stated),35*,i,nt,258
CCOc1ccc2[nH]c(=O)c(CN(Cc3ccco3)Cc3nnnn3Cc3ccccc3)cc2c1,0,i,1,714
COCCn1c(SCc2ccccc2F)nc2ccccc2c1=O,-2,i,18,358
C[C@@H]1CN([C@@H](C)CO)S(=O)(=O)c2ccc(C#CC(C)(C)O)cc2O[C@H]1CN(C)C(=O)C1CCC1,-6,nt,nt,nt
COc1cccc(S(=O)(=O)N(C)C[C@H]2Oc3ncc(-c4cccc(C(=O)N(C)C)c4)cc3C(=O)N([C@H](C)CO)C[C@@H]2C)c1,-1,nt,nt,nt
CCOc1ccc(-n2c(=S)sc3c(=O)[nH]c(SCC(=O)N4CCC(C)CC4)nc32)cc1,43*,i,3,343
Cc1ccc(S(=O)(=O)Nc2c(C)cc([N+](=O)[O-])cc2C)cc1,4,i,5,nt
COc1cc(/C=C2\SC(=O)NC2=O)ccc1Oc1ccc([N+](=O)[O-])cc1[N+](=O)[O-],39*,i,-5,107
O=C(NCC[C@@H]1CC[C@@H](NS(=O)(=O)Cc2ccccc2)[C@H](CO)O1)C1CCC1,-1,nt,nt,nt
Cn1c(SCC(=O)c2ccccc2)nnc1C1CC1,nt,i,-1,149
COc1ccc(-c2coc3cc(O)ccc3c2=O)cc1,1,i,57*,386
O=C(O)c1cccc(Cn2c(Cl)c(/C=N/NC(=O)c3cc4ccccc4cc3O)sc2=O)c1,42*,i,-1,161
COc1ccc(NC(=O)N(C)C[C@H]2OCCCC[C@H](C)Oc3ccc(NC(=O)NC(C)C)cc3C(=O)N([C@@H](C)CO)C[C@@H]2C)cc1,1,nt,nt,nt
COc1ccc(CN2C[C@@H](C)[C@@H](OC)CN(C)C(=O)c3cc(NC(=O)C4CC4)ccc3OC[C@H]2C)cc1,-1,nt,nt,nt
O=C(c1ccncc1)N1C[C@@H]2[C@H](c3ccccc31)[C@@H](CO)N2C(=O)Nc1ccc(F)cc1,2,nt,nt,nt
O=C(C[C@@H]1CC[C@H](NC(=O)C2CCOCC2)[C@@H](CO)O1)NCc1ccccc1Cl,-1,nt,nt,nt
SMILES,CASP6 VEID inh,Myeloid diff 2,Vif imaging,T cell HTS
CCn1cc(CN2CCC(C(=O)Nc3cccc(-c4cccc(F)c4)c3)CC2)cn1,-11,i,9,296
N#CCC(=O)N/N=C/c1ccc(N2N=C(c3ccccc3)CC2c2ccccc2)cc1 (configuration not stated),1,+,11,249
CCc1c(C)nc(SCC(=O)NNC(=O)Cc2ccc(OC)cc2)[nH]c1=O,-4,i,-17,591
O=C(O)c1ccc(Nc2ccc([N+](=O)[O-])c3nonc23)cc1,14,i,-3,260
COc1cc(-c2cnc3c(NC=O)cc(-c4ccccc4Cl)cn23)cc(OC)c1OC,0,?,58*,nt
CCCCNc1ccc2c3c(cccc13)C(=O)N(CCCC)C2=O,-18,+,nt,nt
Cc1cc(/C=C2\SC(=S)N(Cc3ccco3)C2=O)c(C)n1-c1ccccc1,nt,+,-2,272
O=C(O)c1cccc(NC2=C(N3CCOCC3)C(=O)c3ccccc3C2=O)c1,11,i,15,391
COc1ccccc1C1C2=C(N=c3s/c(=C/c4cccc(OCC(=O)O)c4)c(=O)n31)c1ccccc1CC2 (configuration not stated),38*,i,-1,452
Cc1cc(Cl)n2c(nc3cc(F)c(F)cc32)c1C#N,15,?,77*,nt
O=C(CCS(=O)(=O)c1ccc(Br)cc1)NCc1ccc(F)cc1,70*,i,6,207
CCOc1ccc(-n2c(SCc3cc(=O)oc4cc(C)c(C(C)C)cc34)nnc2-c2cccnc2)cc1,nt,i,0,321
COc1ccc2oc(-c3ccc(C)c(NC(=O)c4ccc(N5CCOCC5)c([N+](=O)[O-])c4)c3)nc2c1,nt,?,73*,361
C[C@@H]1CN([C@@H](C)CO)C(=O)c2cc(NC(=O)c3ccncc3)ccc2O[C@@H](C)CCCCO[C@@H]1CN(C)C(=O)Nc1ccc(C(F)(F)F)cc1,1,nt,nt,nt
CO[C@@H]1CN(C)C(=O)c2ccc(NC(=O)C3CC3)cc2OC[C@@H](C)N(C(=O)c2ccccc2F)C[C@H]1C,-1,nt,nt,nt
N#Cc1c(/N=C/c2ccc(-c3ccccc3C(=O)O)o2)sc2c1CCCC2,57*,i,-2,302
CCN(CC)c1ccc(/C=N/N=C(N)N)c(O)c1,-2,nt,65*,215
Cc1ccc(S(=O)(=O)Oc2ccc(/C=C3\C(=N)N4N=C(S(C)(=O)=O)SC4=NC3=O)cc2)cc1,59*,i,-3,466
CCOC(=O)c1[nH]c(C)c(C(=O)Nc2cccc(Cl)c2C)c1C,nt,+,23,385
CCOc1ccc(Nc2nc3c(C)cccc3cc2C#N)cc1,-1,+,82*,185
COC1=CC(=O)c2c(ccc3ncnc(N)c23)C1=O,100*,nt,5,nt
Cc1c(N=C2N=C(NC(=O)c3cccs3)c3ccccc32)c(=O)n(-c2ccccc2)n1C,4,i,5,215
Cc1ccc(-c2cc(-c3ccco3)c3c(N)c(C(=O)NN)oc3n2)cc1,1,+,-14,483
Cc1nnc(NC(=O)CCCN2C(=O)c3ccccc3C2=O)s1,nt,i,11,448
